Results as given in ChEMBL document CHEMBL1671684, “In vitro resistance profile of the hepatitis C virus NS3/4A protease inhibitor TMC435” (Antimicrob Agents Chemother, 2010).
Activity calls are given as the source filed them. The rule behind the calls is not given here.

What was measured:
Hepatitis C virus [1] = assay: Inhibition of Hepatitis C virus subtype 1b NS3/4A protease
Hepatitis C virus [2] = assay: Antiviral activity against Hepatitis C virus subtype 2a JFH1 infected in HuH7.5 cells assessed as delay in occurrence of the viral-induced CPE at 500 nM after 3 days by luciferase reporter assay; assay type: functional, organism-based; settings: Hepacivirus hominis
Hepatitis C virus [3] = assay: Antiviral activity against Hepatitis C virus subtype 2a JFH1 infected in HuH7.5 cells assessed as viral RNA replication after initial decline at 4000 nM after 3 days by TaqMan RT-PCR; assay type: functional, organism-based; settings: Hepacivirus hominis
Hepatitis C virus [4] = assay: Antiviral activity against Hepatitis C virus infected in HuH7 cells assessed as cell viability at 25 times EC50 after 2 to 3 weeks by neutral red assay in presence of 1,000 ug/ml G418; assay type: functional, organism-based; settings: Hepacivirus hominis; Huh-7
Procedure, shortened: (§1)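 Huh7-Luc genotype 1b (con1, clone ET) replicon cells, 20,000 per 10-cm dish in DMEM with 1,000 μg/ml G418. Cells got one inhibitor or a two-inhibitor combination, dosed as multiples of each inhibitor's EC50 from a genotype 1b luciferase replicon assay. Held at 37°C, 5% CO2, with medium plus compound refreshed twice weekly. After 2–3 weeks, surviving colonies were stained with neutral red and counted. Three independent experiments.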

Hepatitis C virus [5] = assay: Antiviral activity against Hepatitis C virus subtype 2a JFH1 infected in HuH7.5 cells assessed as reduction in cellular viral RNA levels normalized to RPL13A RNA levels at 500 nM after 3 days by TaqMan RT-PCR; assay type: functional, organism-based; settings: Hepacivirus hominis
[6] = Inhibition of Hepatitis C virus subtype 2a NS3/4A protease
[7] = Inhibition of Hepatitis C virus subtype 3a NS3/4A protease
[8] = Inhibition of Hepatitis C virus subtype 4a NS3/4A protease
Hepatitis C virus [9] = assay: Antiviral activity against Hepatitis C virus infected in HuH7 cells assessed as cell viability at 2.5 times EC50 after 2 to 3 weeks by neutral red assay in presence of 1,000 ug/ml G418; assay type: functional, organism-based; settings: Hepacivirus hominis; Huh-7; procedure, shortened: as §1

For COc1ccc2c(O[C@@H]3C[C@H]4C(=O)N[C@]5(C(=O)NS(=O)(=O)C6CC6)C[C@H]5/C=C\CCCCN(C)C(=O)[C@@H]4C3)cc(-c3nc(C(C)C)cs3)nc2c1C [SIMEPREVIR], the Ki (Hepatitis C virus [1]) was 0.5 nM, the inhibition (Hepatitis C virus [2]) was “Active” and the inhibition (Hepatitis C virus [3]) was “inactive”. For the same compound, the inhibition (Hepatitis C virus [4]) was “inactive”, the inhibition (Hepatitis C virus [5]) was “Active” and the IC50 [6] was under 13 nM. For the same compound, the IC50 [7] was 37 nM, the IC50 [8] was under 13 nM and the inhibition (Hepatitis C virus [9]) was “inactive”.
